Test results as given in ChEMBL document CHEMBL1142098, “A xanthocillin-like alkaloid from the insect pathogenic fungus Cordyceps brunnearubra BCC 1395” (J Nat Prod, 2007).
The source made the active and inactive calls. No cut-off for these calls is given here.

How the values were obtained:
[1] = system: Vero; test: Cytotoxicity against Vero cells upto 140 uM; format: cell-based; details: chlorocebus sabaeus
In short: (§1)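 Cytotoxicity was measured by a colorimetric method on purified compounds. The cells were human epidermoid carcinoma (KB), human breast cancer (BC), human lung cancer (NCI-H187) and African green monkey kidney fibroblast (Vero) cells.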

[2] = system: KB; test: Cytotoxicity against human KB cells upto 56 uM; format: cell-based; in short: as §1
[3] = Cytotoxicity against human BC cells upto 56 uM; format: cell-based; details: for Activity: human, bc; in short: as §1
[4] = Cytotoxicity against human NCI-H187 cells upto 56 uM; format: cell-based; in short: as §1
[5] = system: Plasmodium falciparum; test: Antimalarial activity against multidrug-resistant Plasmodium falciparum K1; format: functional, organism-based
In short: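 Microculture radioisotope assay against the multidrug-resistant K1 strain of P. falciparum, with IC50 read out. Dihydroartemisinin was run as the reference standard in the same assay system.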

Row | Compound | Activity [1] | Activity [2] | Activity [3] | Activity [4] | Activity [5] | IC50 [5] [µM] | IC50 ([3]; Homo sapiens, BC) [µM]
1 | CC(=O)O/C=N/C(=C\c1ccc(OC(C)=O)c(OC(C)=O)c1)C(=C/c1ccc(OC(C)=O)c(OC(C)=O)c1)/N=C/OC(C)=O | Not Active | Not Active | Not Active | Not Active | inactive |  | 
2 | C[C@H]1[C@@H](O)O[C@@H]2O[C@@]3(C)CC[C@H]4[C@H](C)CC[C@@H]1[C@@]24OO3 [ARTENIMOL] |  |  |  |  |  | 0.0042 | 
3 | O=CNC(=C\c1ccc(O)c(O)c1)/C(=C/c1ccc(O)c(O)c1)NC=O [CORDYFORMAMIDE] | Not Active | Not Active |  | Not Active |  | 18 | 39
4 | COc1ccc(/C=C(/C(=C/c2ccc(OC)c(OC)c2)N(C)C=O)N(C)C=O)cc1OC | Not Active | Not Active | Not Active | Not Active | inactive |  | 
